ChEMBL document CHEMBL5576111, “N-Sulfonylphenoxazines as neuronal calcium ion channel blockers” (RSC Med Chem, 2024)
pIC50: −log10 of the molar value.

Key:
[1] = target: Voltage-dependent N-type calcium channel subunit alpha-1B (Homo sapiens, UniProt Q00975); test: Inhibition of Cav2.2 in human SH-SY5Y cells assessed as inhibition of calcium influx preincubated 300 secs followed by addition of KCL/CaCl2 and measured for 300 secs in presence of Cav1 blocker nifedipine by calcium 6 dye based calcium influx assay; format: cell-based
Sequence of Voltage-dependent N-type calcium channel subunit alpha-1B (Q00975 whole entry): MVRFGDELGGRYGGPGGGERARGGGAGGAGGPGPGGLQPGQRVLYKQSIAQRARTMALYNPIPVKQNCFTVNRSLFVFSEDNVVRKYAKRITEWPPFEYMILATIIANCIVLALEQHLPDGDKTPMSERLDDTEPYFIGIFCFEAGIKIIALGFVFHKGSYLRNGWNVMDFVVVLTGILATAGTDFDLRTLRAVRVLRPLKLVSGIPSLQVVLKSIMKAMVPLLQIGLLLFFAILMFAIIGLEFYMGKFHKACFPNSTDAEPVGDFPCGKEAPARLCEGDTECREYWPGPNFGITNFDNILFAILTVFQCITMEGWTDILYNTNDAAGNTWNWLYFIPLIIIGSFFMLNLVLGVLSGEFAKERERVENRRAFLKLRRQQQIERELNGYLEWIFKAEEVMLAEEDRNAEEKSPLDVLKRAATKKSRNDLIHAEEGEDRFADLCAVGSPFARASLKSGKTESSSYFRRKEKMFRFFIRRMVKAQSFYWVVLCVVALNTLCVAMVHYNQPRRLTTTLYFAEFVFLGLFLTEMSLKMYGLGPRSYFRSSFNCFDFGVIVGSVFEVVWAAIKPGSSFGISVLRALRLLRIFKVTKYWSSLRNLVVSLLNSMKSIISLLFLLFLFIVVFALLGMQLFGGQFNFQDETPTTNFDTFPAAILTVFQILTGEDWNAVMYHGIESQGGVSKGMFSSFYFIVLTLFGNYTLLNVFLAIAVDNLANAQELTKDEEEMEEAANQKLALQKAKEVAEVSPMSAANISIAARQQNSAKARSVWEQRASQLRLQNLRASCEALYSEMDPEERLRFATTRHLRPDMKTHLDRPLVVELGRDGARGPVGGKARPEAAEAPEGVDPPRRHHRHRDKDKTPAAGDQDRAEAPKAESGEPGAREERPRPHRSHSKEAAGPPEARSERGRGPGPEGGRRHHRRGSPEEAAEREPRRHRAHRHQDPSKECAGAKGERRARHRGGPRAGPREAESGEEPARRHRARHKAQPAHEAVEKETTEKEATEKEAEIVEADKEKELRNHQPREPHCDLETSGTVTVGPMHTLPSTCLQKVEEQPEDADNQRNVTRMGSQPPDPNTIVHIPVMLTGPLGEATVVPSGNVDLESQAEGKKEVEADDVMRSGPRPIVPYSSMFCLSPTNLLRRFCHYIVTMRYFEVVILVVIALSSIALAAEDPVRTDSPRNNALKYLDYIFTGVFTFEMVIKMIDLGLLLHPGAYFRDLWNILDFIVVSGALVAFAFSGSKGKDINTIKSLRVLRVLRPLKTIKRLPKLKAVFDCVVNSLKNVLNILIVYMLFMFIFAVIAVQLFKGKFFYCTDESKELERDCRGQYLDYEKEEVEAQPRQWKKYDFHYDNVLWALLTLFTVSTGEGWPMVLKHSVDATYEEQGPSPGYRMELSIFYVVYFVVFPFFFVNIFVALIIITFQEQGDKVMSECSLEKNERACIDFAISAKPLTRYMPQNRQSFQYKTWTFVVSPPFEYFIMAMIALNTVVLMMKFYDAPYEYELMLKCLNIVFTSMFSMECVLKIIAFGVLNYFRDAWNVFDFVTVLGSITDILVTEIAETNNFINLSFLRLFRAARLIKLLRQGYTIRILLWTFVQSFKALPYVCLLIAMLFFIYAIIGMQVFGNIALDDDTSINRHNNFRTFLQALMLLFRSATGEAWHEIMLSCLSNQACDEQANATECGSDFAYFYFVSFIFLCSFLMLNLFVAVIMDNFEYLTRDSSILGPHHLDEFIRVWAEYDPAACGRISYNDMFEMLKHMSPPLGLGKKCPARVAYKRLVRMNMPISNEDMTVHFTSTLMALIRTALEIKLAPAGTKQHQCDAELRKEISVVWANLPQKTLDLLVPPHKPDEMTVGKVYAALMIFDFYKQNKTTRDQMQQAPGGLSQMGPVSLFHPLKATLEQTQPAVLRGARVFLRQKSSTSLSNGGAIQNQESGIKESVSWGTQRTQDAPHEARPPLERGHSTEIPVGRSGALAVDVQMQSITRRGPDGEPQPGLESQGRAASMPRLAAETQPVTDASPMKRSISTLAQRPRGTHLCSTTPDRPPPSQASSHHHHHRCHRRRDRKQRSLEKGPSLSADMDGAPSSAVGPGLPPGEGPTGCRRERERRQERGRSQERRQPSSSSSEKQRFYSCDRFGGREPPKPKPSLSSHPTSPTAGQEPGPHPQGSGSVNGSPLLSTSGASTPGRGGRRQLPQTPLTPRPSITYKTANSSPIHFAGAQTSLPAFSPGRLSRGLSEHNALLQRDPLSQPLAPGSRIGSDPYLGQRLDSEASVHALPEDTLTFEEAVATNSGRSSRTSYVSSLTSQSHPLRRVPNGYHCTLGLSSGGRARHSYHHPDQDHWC
Method in brief: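 Native Cav2.2 in SH-SY5Y neuroblastoma cells seeded at 40000/well and grown 48 h at 37 °C, 5% CO2. Calcium 6 dye loading 30 min at 37 °C in HEPES buffer pH 7.4 with 0.1% BSA and 10 µM nifedipine. Compound added for 300 s, then 90 mM KCl/5 mM CaCl2, read 300 s (ex 470-495, em 515-575 nm). Top concentration 100 µM, 3-fold dilutions, 1% DMSO; cilnidipine control; n = 3.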

[2] = Stability in Sprague-Dawley rat plasma assessed as parent compound remaining at 150 uM measured after 24 hrs at 37 degreeC by HPLC analysis; format: ADME, cell-free; details: read-out: Stability
[3] = Metabolic stability in rat liver microsomes assessed intrinsic clearance per mg protein at 1 uM measured up to 60 mins in presence of NADPH by LC/HRMS analysis; format: ADME, Microsome; details: 1 h

O=S(=O)(c1ccc(NCCCN2CCOCC2)cc1)N1c2ccccc2Oc2ccccc21
pIC50 [1]: 4.68

O=C(O)C(F)(F)F.O=S(=O)(c1ccc(OCCCN2CCOCC2)cc1)N1c2ccccc2Oc2ccccc21
remaining at 24 h, 150 µM [2]: > 90% | CLint [3]: 239 µL/min/mg | pIC50 [1]: 4.54

O=S(=O)(c1ccc(NCCCn2ccnc2)cc1)N1c2ccccc2Oc2ccccc21
pIC50 [1]: 4.86

CN(C)CCCOc1ccc(S(=O)(=O)N2c3ccccc3Oc3ccccc32)cc1.O=C(O)C(F)(F)F
remaining at 24 h, 150 µM [2]: > 90% | CLint [3]: 105 µL/min/mg | pIC50 [1]: 5.37

COCCCOc1ccc(S(=O)(=O)N2c3ccccc3Oc3ccccc32)cc1
pIC50 [1]: 3.76

CN(C)CCCN(C)c1ccc(S(=O)(=O)N2c3ccccc3Oc3ccccc32)cc1
pIC50 [1]: 4.73

O=C(O)C(F)(F)F.O=S(=O)(c1ccc(OCCCN2CCCC2)cc1)N1c2ccccc2Oc2ccccc21
remaining at 24 h, 150 µM [2]: > 90% | CLint [3]: 83 µL/min/mg | pIC50 [1]: 5.10

CNCCCNc1ccc(S(=O)(=O)N2c3ccccc3Oc3ccccc32)cc1
pIC50 [1]: 4.96

O=S(=O)(c1ccc(NCCCN2CCCC2)cc1)N1c2ccccc2Oc2ccccc21
pIC50 [1]: 5.36

CNCCCOc1ccc(S(=O)(=O)N2c3ccccc3Oc3ccccc32)cc1.O=C(O)C(F)(F)F
remaining at 24 h, 150 µM [2]: 73% | CLint [3]: 34 µL/min/mg | pIC50 [1]: 5.34

CN(C)CCCNc1ccc(S(=O)(=O)N2c3ccccc3Oc3ccccc32)cc1
pIC50 [1]: 5.04

O=C(O)C(F)(F)F.O=S(=O)(c1ccc(OCCCn2ccnc2)cc1)N1c2ccccc2Oc2ccccc21
remaining at 24 h, 150 µM [2]: > 90% | CLint [3]: 132 µL/min/mg | pIC50 [1]: 4.31

O=C(O)C(F)(F)F.O=S(=O)(c1ccc(OCCCN2CCCCC2)cc1)N1c2ccccc2Oc2ccccc21
remaining at 24 h, 150 µM [2]: > 90% | CLint [3]: 97 µL/min/mg | pIC50 [1]: 5.12

O=S(=O)(c1ccc(NC2CCNCC2)cc1)N1c2ccccc2Oc2ccccc21
pIC50 [1]: 4.70

O=S(=O)(c1ccc(NCCCN2CCCCC2)cc1)N1c2ccccc2Oc2ccccc21
pIC50 [1]: 4.82
